Reference: ChEMBL document CHEMBL1123811, “gem-Diphosphonate and gem-phosphonate-phosphate compounds with specific high density lipoprotein inducing activity” (1987)

Tests used:
Type in all cases: functional
Set-up in all cases: concentration or dose not given beside the values
Rattus norvegicus [1] = species on record: Rattus norvegicus; assay: Activity to induce the elevation of HDL(High Density Lipoproteins)-Cholesterol of male Wistar rats
In short: (§1)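 Wistar rats on normal diet; groups were vehicle control, an internal-standard diphosphonate, and test compounds. Dosed daily for 4 days; diphosphonates were dissolved in water or suspended in 1% (carboxymethyl)cellulose, 4 mL/kg. On day 5, after overnight fast, rats were killed under ether. EDTA plasma was assayed enzymatically for HDL-C after heparin-CaCl2 precipitation of VLDL/LDL, phospholipids, triglycerides and α/β-cholesterol ratio. Results are given as % of control.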

Rattus norvegicus [2] = species on record: Rattus norvegicus; assay: Activity to induce the elevation of phospholipids of male Wistar rats; in short: as §1
Rattus norvegicus [3] = species on record: Rattus norvegicus; assay: Activity to induce the elevation of triglycerides of male Wistar rats; in short: as §1
Rattus norvegicus [4] = species on record: Rattus norvegicus; assay: Activity to induce the elevation of alpha/beta cholesterol ratio of male Wistar rats; in short: as §1

Row | Compound | HDL-cholesterol change relative to control (%) (Rattus norvegicus [1]) | Plasma phospholipids, % change versus control (Rattus norvegicus [2]) | Percent change in plasma triglycerides versus control (Rattus norvegicus [3]) | Percent change in alpha/beta cholesterol ratio versus control (Rattus norvegicus [4])
1 | COP(=O)(OC)C(O)(C(C)(C)C)P(=O)(OC)OC | 0% | -43% | 24% | 32%
2 | COP(=O)(OC)C(Cc1ccccc1)P(=O)(OC)OC | 32% | 25% | -3% | 22%
3 | COP(=O)(OC)C(O)(c1ccc(C(=O)c2ccc(Cl)cc2)cc1)P(=O)(OC)OC | 22% | 39% | -16% | 46%
4 | COP(=O)(OC)OC(c1ccc(F)cc1)P(=O)(OC)OC (stereo not given) | 40% | 2% | -9% | 81%
5 | COP(=O)(OC)OC(c1ccc(C)cc1)P(=O)(OC)OC (stereo not given) | 4% | -8% | -33% | 47%
6 | COP(=O)(OC)OC(C(C)(C)Cc1ccc(Cl)cc1)P(=O)(OC)OC (stereo not given) | -30% | -27% | -19% | -38%
7 | COc1ccc(C(OP(=O)(OC)OC)P(=O)(OC)OC)cc1 (stereo not given) | 0% | -3% | 41% | 2%
8 | COP(=O)(OC)C(O)(c1ccc(-c2ccccc2)cc1)P(=O)(OC)OC | 74% | 1% | 5% | 5%
9 | CCCOP(=O)(OCCC)OC(c1ccc(Cl)cc1)P(=O)(OCCC)OCCC (stereo not given) | -6% | 4% | -17% | 4%
10 | COP(=O)(OC)OC(C(C)(C)c1ccccc1)P(=O)(OC)OC (stereo not given) | 33% | 15% | 36% | 25%
11 | COP(=O)(OC)C(Cc1ccc(Cl)cc1)P(=O)(OC)OC | 38% | 51% | 62% | 75%
12 | O=P(O)(O)C(Cc1ccc(Cl)cc1)P(=O)(O)O |  | 0% | -146% | -40%
13 | COP(=O)(OC)C(O)(c1ccc2ccccc2c1)P(=O)(OC)OC | 35% | 25% | 24% | 51%
14 | CCCCOP(=O)(OCCCC)C(Cc1ccc(Cl)cc1)P(=O)(OCCCC)OCCCC | 0% | 6% | 1% | 2%
15 | O=P(O)(O)C(Cc1ccccc1)P(=O)(O)O | -8% | 3% | -11% | -10%
16 | CC(C)OP(=O)(OC(C)C)C(Cc1ccc(Cl)cc1)P(=O)(OC(C)C)OC(C)C | 12% | 13% | 19% | -1%
17 | COP(=O)(O)C(Cc1ccc(Cl)cc1)P(=O)(O)OC (stereo not given) | 27% | 6% | -30% | -20%

Row | Compound | HDL-cholesterol change relative to control (%) (Rattus norvegicus [1]) | Plasma phospholipids, % change versus control (Rattus norvegicus [2]) | Percent change in plasma triglycerides versus control (Rattus norvegicus [3]) | Percent change in alpha/beta cholesterol ratio versus control (Rattus norvegicus [4])
18 | CCOP(=O)(OCC)C(CCCOc1ccccc1)P(=O)(OCC)OCC | 16% | 0% | 0% | 37%
19 | CCOP(=O)(OCC)C(Cc1ccccc1)P(=O)(OCC)OCC | 5% | 5% | -47% | 28%
20 | CCOP(=O)(OCC)C(CCCc1ccccc1)P(=O)(OCC)OCC | 62% | 17% | 46% | 33%
21 | COP(=O)(OC)OC(c1ccc(C(F)(F)F)cc1)P(=O)(OC)OC (stereo not given) | 22% | 3% | 4% | 29%
22 | COP(=O)(OC)OC(c1ccccc1)P(=O)(OC)OC (stereo not given) | 4% | 21% | 32% | 76%
23 | CC(C)OP(=O)(OC(C)C)OC(c1ccc(Cl)cc1)P(=O)(OC(C)C)OC(C)C (stereo not given) | -34% | -20% | -37% | -46%
24 | COP(=O)(OC)C(O)(c1ccc(F)cc1)P(=O)(OC)OC | 23% | 3% | 27% | 64%
25 | CCCCCC(O)(P(=O)(OC)OC)P(=O)(OC)OC | -16% | 10% | -21% | -17%
26 | COP(=O)(OC)C(O)(C(C)(C)Oc1ccc(Cl)cc1)P(=O)(OC)OC | 8% | 26% | -33% | -8%
27 | COP(=O)(OC)OC(c1cccc(Br)c1)P(=O)(OC)OC (stereo not given) | 28% | 3% | 14% | 71%
28 | COP(=O)(OC)OC(C(C)C)P(=O)(OC)OC (stereo not given) | 15% | 7% | -26% | 38%
29 | CCOP(=O)(OCC)OC(c1ccc(Cl)cc1)P(=O)(OCC)OCC (stereo not given) | 15% | 16% | 8% | -6%
30 | CCOP(=O)(OCC)C(CCOc1ccccc1)P(=O)(OCC)OCC | 29% | 25% | -38% | 26%
31 | COP(=O)(OC)OC(c1ccc(-c2ccccc2)cc1)P(=O)(OC)OC (stereo not given) | 24% | 18% | 0% | 40%
32 | CCOP(=O)(OCC)C(CCc1ccccc1)P(=O)(OCC)OCC | 41% | 16% | 11% | 74%
33 | COP(=O)(OC)OC(c1ccccc1Cl)P(=O)(OC)OC (stereo not given) |  | 22% | -42% | 34%
